In ChEMBL document CHEMBL4002610, “Design, synthesis and biological activity evaluation of novel 2,6-difluorobenzamide derivatives through FtsZ inhibition” (2017):
Values after ≈ are worked out from the molar mass of the structure shown. Active and inactive are the calls of the source. No cut-off for these calls is given here.

Experiments:
Bacillus subtilis [1] = assay: Antibacterial activity against Bacillus subtilis ATCC 9372 after 24 hrs by broth microdilution method; assay type: functional; conditions: ATCC 9372, 24 h
Summary of the method: (§1)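 MIC by standard broth microdilution per NCCLS guidance. Strain panel: B. subtilis ATCC9372 and S. aureus ATCC25923 as standard susceptible strains, S. aureus ATCC29213 as […], S. pyogenes PS as penicillin-susceptible, S. pneumoniae ATCC49619 as standard susceptible, alongside Gram-negative strains.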

Staphylococcus aureus [2] = assay: Antibacterial activity against Staphylococcus aureus ATCC 25923 after 24 hrs by broth microdilution method; assay type: functional; conditions: ATCC 25923, 24 h; summary of the method: as §1
Staphylococcus aureus [3] = assay: Antibacterial activity against Staphylococcus aureus ATCC 29213 after 24 hrs by broth microdilution method; assay type: functional; conditions: ATCC 29213, 24 h; summary of the method: as §1
Staphylococcus aureus [4] = assay: Antibacterial activity against penicillin-resistant Staphylococcus aureus clinical isolate after 24 hrs by broth microdilution method; assay type: functional
Streptococcus pyogenes = assay: Antibacterial activity against penicillin-susceptible Streptococcus pyogenes after 24 hrs by broth microdilution method; assay type: functional; summary of the method: as §1
Streptococcus pneumoniae = assay: Antibacterial activity against Streptococcus pneumoniae ATCC 49619 after 24 hrs by broth microdilution method; assay type: functional; conditions: ATCC 49619, 24 h; summary of the method: as §1
Escherichia coli = assay: Antibacterial activity against Escherichia coli ATCC 25922 after 24 hrs by broth microdilution method; assay type: functional; conditions: ATCC 25922, 24 h; summary of the method: as §1
Pseudomonas aeruginosa = assay: Antibacterial activity against Pseudomonas aeruginosa ATCC 27853 after 24 hrs by broth microdilution method; assay type: functional; conditions: ATCC 27853, 24 h; summary of the method: as §1
[5] = system: Escherichia coli ATCC 25922; assay: Inhibition of FtsZ in Escherichia coli ATCC 25922 assessed as decrease in cell division by measuring lowest compound concentration at which bacterial filamentation is observed after 5 hrs by phase-contrast light microscopy
Summary of the method: (§2)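 Cell division inhibition scored by cell morphology under phase-contrast light microscopy. B. subtilis ATCC9372, E. coli ATCC25922 and S. aureus ATCC25923 were exposed to compound. The lowest concentration giving filamentation (B. subtilis, E. coli) or ballooning (S. aureus) was recorded as the cell division inhibitory concentration.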

Bacillus subtilis [6] = assay: Inhibition of FtsZ in Bacillus subtilis ATCC 9372 assessed as decrease in cell division by measuring cell morphology at 2048 to 4096 ug/ml after 5 hrs by phase-contrast light microscopy
[7] = target: T1, Cell division protein FtsZ (Staphylococcus aureus) (UniProt P0A031); assay: Inhibition of FtsZ in Staphylococcus aureus ATCC 25923 assessed as decrease in cell division by measuring cell morphology at 2048 to 4096 ug/ml after 5 hrs by phase-contrast light microscopy
T1 sequence (whole entry): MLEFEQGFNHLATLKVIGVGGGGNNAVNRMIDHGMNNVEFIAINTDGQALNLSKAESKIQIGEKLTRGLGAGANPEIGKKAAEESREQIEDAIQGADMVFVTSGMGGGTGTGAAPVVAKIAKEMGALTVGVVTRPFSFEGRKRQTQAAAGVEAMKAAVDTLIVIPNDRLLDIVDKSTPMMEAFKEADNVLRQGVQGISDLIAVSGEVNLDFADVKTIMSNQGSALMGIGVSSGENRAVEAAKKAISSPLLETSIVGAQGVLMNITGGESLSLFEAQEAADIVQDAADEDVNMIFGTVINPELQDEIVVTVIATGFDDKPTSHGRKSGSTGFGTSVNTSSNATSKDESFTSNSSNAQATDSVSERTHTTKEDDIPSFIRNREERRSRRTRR

[8] = target: T1, Cell division protein FtsZ (Staphylococcus aureus); assay: Inhibition of FtsZ in Staphylococcus aureus ATCC 25923 assessed as decrease in cell division by measuring lowest compound concentration at which bacterial ballooning is observed after 5 hrs by phase-contrast light microscopy; summary of the method: as §2
Bacillus subtilis [9] = assay: Inhibition of FtsZ in Bacillus subtilis ATCC 9372 assessed as decrease in cell division by measuring lowest compound concentration at which bacterial filamentation is observed after 5 hrs by phase-contrast light microscopy; summary of the method: as §2

Q: With `NC(=O)c1c(F)ccc(OCCn2cnc3ccccc32)c1F` as the molecule, how does the MIC (Bacillus subtilis [1]) read?
A: 1020 µg/mL (≈ 3230 µM)

Q: What about the MIC (Staphylococcus aureus [2]) of the same molecule?
A: 1020 µg/mL (≈ 3230 µM)

Q: What about the MIC (Staphylococcus aureus [3]) of the same molecule?
A: 512 µg/mL (≈ 1610 µM)

Q: And the MIC (Staphylococcus aureus [4])?
A: 1020 µg/mL (≈ 3230 µM)

Q: And the MIC (Streptococcus pyogenes)?
A: 1020 µg/mL (≈ 3230 µM)

Q: What about the MIC (Streptococcus pneumoniae) of the same molecule?
A: 512 µg/mL (≈ 1610 µM)

Q: And the MIC (Escherichia coli)?
A: 512 µg/mL (≈ 1610 µM)

Q: And the MIC (Pseudomonas aeruginosa)?
A: 1020 µg/mL (≈ 3230 µM)

Q: And the INH [5]?
A: 256 µg/mL

Q: What about the inhibition (Bacillus subtilis [6]) of the same molecule?
A: inactive

Q: What about the inhibition [7] of the same molecule?
A: inactive

Q: How did the MIC (Bacillus subtilis [1]) turn out when `NC(=O)c1c(F)ccc(OCCCCCn2cnc3ccccc32)c1F` was run?
A: 512 µg/mL (≈ 1420 µM)

Q: And the MIC (Staphylococcus aureus [2])?
A: 512 µg/mL (≈ 1420 µM)

Q: And the MIC (Staphylococcus aureus [3])?
A: 512 µg/mL (≈ 1420 µM)

Q: And the MIC (Staphylococcus aureus [4])?
A: 512 µg/mL (≈ 1420 µM)

Q: What about the MIC (Streptococcus pyogenes) of the same molecule?
A: 1020 µg/mL (≈ 2850 µM)

Q: And the MIC (Streptococcus pneumoniae)?
A: 512 µg/mL (≈ 1420 µM)

Q: What about the MIC (Escherichia coli) of the same molecule?
A: 1020 µg/mL (≈ 2850 µM)

Q: And the MIC (Pseudomonas aeruginosa)?
A: 512 µg/mL (≈ 1420 µM)

Q: What about the INH [5] of the same molecule?
A: 512 µg/mL

Q: What about the inhibition (Bacillus subtilis [6]) of the same molecule?
A: inactive

Q: And the inhibition [7]?
A: inactive

Q: What does the source list for `NC(=O)c1c(F)ccc(OCCCCn2cnc3ccccc32)c1F`?
A: MIC (Bacillus subtilis [1]): 512 µg/mL (≈ 1480 µM); MIC (Staphylococcus aureus [2]): 1020 µg/mL (≈ 2970 µM); MIC (Staphylococcus aureus [3]): 512 µg/mL (≈ 1480 µM); MIC (Staphylococcus aureus [4]): 1020 µg/mL (≈ 2970 µM); MIC (Streptococcus pyogenes): 1020 µg/mL (≈ 2970 µM); MIC (Streptococcus pneumoniae): 512 µg/mL (≈ 1480 µM); MIC (Escherichia coli): 1020 µg/mL (≈ 2970 µM); MIC (Pseudomonas aeruginosa): 512 µg/mL (≈ 1480 µM); INH [5]: 512 µg/mL; inhibition (Bacillus subtilis [6]): inactive; inhibition [7]: inactive

Q: `NC(=O)c1c(F)ccc(OCc2nc3ccccc3[nH]2)c1F` was tested. Which MIC (Bacillus subtilis [1]) did it give?
A: 1020 µg/mL (≈ 3380 µM)

Q: What about the MIC (Staphylococcus aureus [2]) of the same molecule?
A: 1020 µg/mL (≈ 3380 µM)

Q: And the MIC (Staphylococcus aureus [3])?
A: 512 µg/mL (≈ 1690 µM)

Q: And the MIC (Staphylococcus aureus [4])?
A: 1020 µg/mL (≈ 3380 µM)

Q: What about the MIC (Streptococcus pyogenes) of the same molecule?
A: 1020 µg/mL (≈ 3380 µM)

Q: And the MIC (Streptococcus pneumoniae)?
A: 256 µg/mL (≈ 844 µM)

Q: And the MIC (Escherichia coli)?
A: 256 µg/mL (≈ 844 µM)

Q: And the MIC (Pseudomonas aeruginosa)?
A: 256 µg/mL (≈ 844 µM)

Q: What about the INH [8] of the same molecule?
A: 512 µg/mL

Q: And the INH [5]?
A: 128 µg/mL

Q: And the inhibition (Bacillus subtilis [6])?
A: inactive

Q: How did the MIC (Bacillus subtilis [1]) turn out when `NC(=O)c1c(F)ccc(OCCCCCCn2cnc3cc([N+](=O)[O-])ccc32)c1F` was run?
A: 1020 µg/mL (≈ 2450 µM)

Q: And the MIC (Staphylococcus aureus [2])?
A: 1020 µg/mL (≈ 2450 µM)

Q: What about the MIC (Staphylococcus aureus [3]) of the same molecule?
A: 512 µg/mL (≈ 1220 µM)

Q: What about the MIC (Staphylococcus aureus [4]) of the same molecule?
A: 1020 µg/mL (≈ 2450 µM)

Q: And the MIC (Streptococcus pyogenes)?
A: 512 µg/mL (≈ 1220 µM)

Q: What about the MIC (Streptococcus pneumoniae) of the same molecule?
A: 256 µg/mL (≈ 612 µM)

Q: What about the MIC (Escherichia coli) of the same molecule?
A: 512 µg/mL (≈ 1220 µM)

Q: And the MIC (Pseudomonas aeruginosa)?
A: 512 µg/mL (≈ 1220 µM)

Q: And the INH (Bacillus subtilis [9])?
A: 64 µg/mL

Q: And the INH [5]?
A: 256 µg/mL

Q: What about the inhibition [7] of the same molecule?
A: inactive

Q: Which results are given for `NC(=O)c1c(F)ccc(OCCCCn2cnc3cc([N+](=O)[O-])ccc32)c1F`?
A: MIC (Bacillus subtilis [1]): 64 µg/mL (≈ 164 µM); MIC (Staphylococcus aureus [2]): 1020 µg/mL (≈ 2620 µM); MIC (Staphylococcus aureus [3]): 256 µg/mL (≈ 656 µM); MIC (Staphylococcus aureus [4]): 512 µg/mL (≈ 1310 µM); MIC (Streptococcus pyogenes): 256 µg/mL (≈ 656 µM); MIC (Streptococcus pneumoniae): 128 µg/mL (≈ 328 µM); MIC (Escherichia coli): 512 µg/mL (≈ 1310 µM); MIC (Pseudomonas aeruginosa): 512 µg/mL (≈ 1310 µM); INH [8]: 512 µg/mL; INH [5]: 256 µg/mL; inhibition (Bacillus subtilis [6]): inactive; inhibition [7]: inactive
